Experiments:
[1] = Cytotoxicity against African green monkey Vero cells assessed as reduction in cell viability measured after 48 hrs by MTT assay; format: toxicity, cell-based; conditions: African green monkey (Chlorocebus sabaeus)
[2] = system: HepG2; experiment: Antiproliferative activity against human HepG2 cells assessed as reduction in cell viability measured after 48 hrs by MTT assay; format: functional, cell-based; conditions: HepG2, 48 h
Method in brief: (§1)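 Cells were grown at 37 °C in 5% CO2 in medium with 10% FBS: RPMI-1640 for A549, DU-145 and HepG2, and DMEM/F12 for PC-3. They were seeded at 5×10^3/well. At 70–80% confluence they were exposed to a concentration range diluted from a 60 mM DMSO stock for 48 h at 37 °C, with 0.1% DMSO as vehicle. MTT 5 mg/mL stock was added for 4 h, formazan dissolved in DMSO, A570 read, and % inhibition calculated against control. IC50 was taken from the concentration series.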

[3] = system: A549; experiment: Antiproliferative activity against human A549 cells assessed as reduction in cell viability measured after 48 hrs by MTT assay; format: functional, cell-based; conditions: A549, 48 h; method in brief: as §1
[4] = Selectivity index, ratio of IC50 for cytotoxicity against African green monkey Vero cells to IC50 for antiproliferative activity against human A549 cells; format: toxicity, cell-based; conditions: Vero cells versus A549 cells, read-out: Ratio IC50
[5] = system: PC-3; experiment: Antiproliferative activity against human PC-3 cells assessed as reduction in cell viability measured after 48 hrs by MTT assay; format: functional, cell-based; conditions: PC-3, 48 h; method in brief: as §1
[6] = Selectivity index, ratio of IC50 for cytotoxicity against African green monkey Vero cells to IC50 for antiproliferative activity against human PC-3 cells; format: toxicity, cell-based; conditions: Vero cells versus PC-3 cells, read-out: Ratio IC50
[7] = Selectivity index, ratio of IC50 for cytotoxicity against African green monkey Vero cells to IC50 for antiproliferative activity against human HepG2 cells; format: toxicity, cell-based; conditions: Vero cells versus HepG2 cells, read-out: Ratio IC50
[8] = Selectivity index, ratio of IC50 for cytotoxicity against African green monkey Vero cells to IC50 for antiproliferative activity against human DU-145 cells; format: toxicity, cell-based; conditions: Vero cells versus DU-145 cells, read-out: Ratio IC50
[9] = system: DU-145; experiment: Antiproliferative activity against human DU-145 cells assessed as reduction in cell viability measured after 48 hrs by MTT assay; format: functional, cell-based; conditions: DU-145, 48 h; method in brief: as §1
[10] = molecular target: Epidermal growth factor receptor (Homo sapiens, UniProt P00533); experiment: Inhibition of wild type EGFR (unknown origin) incubated for 40 mins by Kinase Glo Max reagent based luminescence analysis
[11] = molecular target: Epidermal growth factor receptor (Homo sapiens, UniProt P00533, T790M); experiment: Inhibition of EGFR T790M mutant (unknown origin) incubated for 40 mins by Kinase Glo Max reagent based luminescence analysis
Sequence of Epidermal growth factor receptor (Homo sapiens, UniProt P00533, T790M) (P00533 25-1210 T790M limits assumed): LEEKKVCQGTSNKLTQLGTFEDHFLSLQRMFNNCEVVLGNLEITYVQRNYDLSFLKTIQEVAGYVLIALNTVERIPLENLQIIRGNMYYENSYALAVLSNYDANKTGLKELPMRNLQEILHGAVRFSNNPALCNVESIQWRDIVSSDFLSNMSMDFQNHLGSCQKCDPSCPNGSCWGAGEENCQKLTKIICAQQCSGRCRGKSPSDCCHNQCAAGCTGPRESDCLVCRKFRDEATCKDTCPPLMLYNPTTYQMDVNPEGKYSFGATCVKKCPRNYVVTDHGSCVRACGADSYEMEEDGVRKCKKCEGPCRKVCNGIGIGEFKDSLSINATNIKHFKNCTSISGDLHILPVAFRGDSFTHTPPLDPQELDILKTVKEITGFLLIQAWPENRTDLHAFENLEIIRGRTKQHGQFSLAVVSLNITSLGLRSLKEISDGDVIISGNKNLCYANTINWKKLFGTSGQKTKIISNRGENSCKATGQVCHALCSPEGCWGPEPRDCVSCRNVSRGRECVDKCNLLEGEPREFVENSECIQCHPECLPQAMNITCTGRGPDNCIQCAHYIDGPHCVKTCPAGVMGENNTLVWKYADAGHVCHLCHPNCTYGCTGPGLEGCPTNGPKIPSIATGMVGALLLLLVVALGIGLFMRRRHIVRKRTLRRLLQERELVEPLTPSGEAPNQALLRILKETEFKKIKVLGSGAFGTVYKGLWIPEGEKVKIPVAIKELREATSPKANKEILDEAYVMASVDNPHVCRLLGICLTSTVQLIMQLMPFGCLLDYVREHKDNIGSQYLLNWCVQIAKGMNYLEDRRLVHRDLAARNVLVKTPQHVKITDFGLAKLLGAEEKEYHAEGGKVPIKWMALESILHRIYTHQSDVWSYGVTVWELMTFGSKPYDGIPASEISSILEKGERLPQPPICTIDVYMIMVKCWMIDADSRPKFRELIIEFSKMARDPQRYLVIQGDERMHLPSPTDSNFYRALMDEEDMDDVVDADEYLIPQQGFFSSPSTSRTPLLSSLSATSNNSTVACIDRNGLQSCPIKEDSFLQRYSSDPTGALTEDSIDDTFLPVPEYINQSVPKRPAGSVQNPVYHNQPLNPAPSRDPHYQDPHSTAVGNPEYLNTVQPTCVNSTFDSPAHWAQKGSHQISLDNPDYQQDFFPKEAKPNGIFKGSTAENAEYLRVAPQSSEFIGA

Sequence of Epidermal growth factor receptor (Homo sapiens, UniProt P00533) (P00533 whole entry): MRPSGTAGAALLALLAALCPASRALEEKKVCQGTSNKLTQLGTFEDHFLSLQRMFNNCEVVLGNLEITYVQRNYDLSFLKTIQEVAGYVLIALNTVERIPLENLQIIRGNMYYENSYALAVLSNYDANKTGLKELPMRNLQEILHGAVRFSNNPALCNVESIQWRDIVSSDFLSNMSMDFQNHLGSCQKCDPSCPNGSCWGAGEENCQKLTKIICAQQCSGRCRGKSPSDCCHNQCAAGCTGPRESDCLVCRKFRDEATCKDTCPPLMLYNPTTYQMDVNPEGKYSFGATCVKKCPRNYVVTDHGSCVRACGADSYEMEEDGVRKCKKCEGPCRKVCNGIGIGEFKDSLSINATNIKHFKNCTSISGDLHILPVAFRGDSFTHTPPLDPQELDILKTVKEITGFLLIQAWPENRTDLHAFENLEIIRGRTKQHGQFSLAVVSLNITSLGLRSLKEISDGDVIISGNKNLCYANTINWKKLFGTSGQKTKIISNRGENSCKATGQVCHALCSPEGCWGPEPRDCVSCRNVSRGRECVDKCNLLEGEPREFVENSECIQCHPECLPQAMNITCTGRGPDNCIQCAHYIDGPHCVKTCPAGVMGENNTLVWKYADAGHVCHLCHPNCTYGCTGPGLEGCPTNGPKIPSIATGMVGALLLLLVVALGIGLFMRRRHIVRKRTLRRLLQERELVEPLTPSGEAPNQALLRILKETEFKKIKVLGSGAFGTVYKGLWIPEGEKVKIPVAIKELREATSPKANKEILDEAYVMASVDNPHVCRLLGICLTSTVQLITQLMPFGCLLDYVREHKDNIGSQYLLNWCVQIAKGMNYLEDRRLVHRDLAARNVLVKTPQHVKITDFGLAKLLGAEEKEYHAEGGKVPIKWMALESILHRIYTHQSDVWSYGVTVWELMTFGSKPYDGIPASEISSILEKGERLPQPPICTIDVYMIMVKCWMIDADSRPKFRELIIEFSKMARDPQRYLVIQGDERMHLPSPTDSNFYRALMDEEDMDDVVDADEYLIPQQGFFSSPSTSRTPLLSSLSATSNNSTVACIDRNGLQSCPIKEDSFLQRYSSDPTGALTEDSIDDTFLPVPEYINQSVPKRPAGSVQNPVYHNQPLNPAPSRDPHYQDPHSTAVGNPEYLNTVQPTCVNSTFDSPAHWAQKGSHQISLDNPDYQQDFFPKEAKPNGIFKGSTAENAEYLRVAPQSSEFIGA

Row | Structure (SMILES) | IC50 [2] [µM] | IC50 [3] [µM] | IC50 [5] [nM] | IC50 [9] [nM] | IC50 [10] [nM] | IC50 [11] [nM] | IC50 at 48 h [1] [µM] | selectivity ratio [4] | selectivity ratio [6] | selectivity ratio [7] | selectivity ratio [8]
1 | O=[N+]([O-])c1cc(-c2nc(-c3ccc(-c4nc(-c5nnc(-c6ccncc6)o5)c[nH]4)cc3)no2)cc([N+](=O)[O-])c1 | 3.61 | 5.49 | 6220 | – | – | – | > 25 | 4.55 | 4.01 | 6.92 | –
2 | O=[N+]([O-])c1ccc(-c2nc(-c3ccc(-c4nc(-c5nnc(-c6ccncc6)o5)c[nH]4)cc3)no2)cc1 | 5.33 | – | 2230 | 3810 | – | – | > 24 | – | 8.96 | 4.5 | 6.29
3 | COc1cc(OC)cc(-c2nc(-c3ccc(-c4nc(-c5nnc(-c6ccncc6)o5)c[nH]4)cc3)no2)c1 | 0.273 | 0.86 | 980 | 880 | 217 | 1230 | > 15 | 17.4 | 15.3 | 54.9 | 17
4 | COc1cc([C@@H]2c3cc4c(cc3[C@@H](O[C@@H]3O[C@@H]5CO[C@@H](C)O[C@H]5[C@H](O)[C@H]3O)[C@H]3COC(=O)[C@H]23)OCO4)cc(OC)c1O [ETOPOSIDE] | 2.11 | 3.08 | 2390 | 1970 | – | – | > 25 | 8.11 | 10.5 | 11.8 | 12.7

Second part, led by results:

Row | IC50 [2] [µM] | IC50 [3] [µM] | IC50 [5] [nM] | IC50 [9] [nM] | IC50 [10] [nM] | IC50 [11] [nM] | Structure (SMILES) | IC50 at 48 h [1] [µM] | selectivity ratio [4] | selectivity ratio [6] | selectivity ratio [7] | selectivity ratio [8]
5 | 5.78 | 4.84 | 4580 | – | – | – | Clc1ccc(-c2nc(-c3ccc(-c4nc(-c5nnc(-c6ccncc6)o5)c[nH]4)cc3)no2)cc1 | > 25 | 5.16 | 5.46 | 4.32 | –
6 | 6.99 | 8.21 | – | – | – | – | N#Cc1ccc(-c2nc(-c3ccc(-c4nc(-c5nnc(-c6ccncc6)o5)c[nH]4)cc3)no2)cc1 | > 23 | 2.8 | – | 3.29 | –
